Measured values from ChEMBL document CHEMBL3232705, “Discovery of isoquinolinone indole acetic acids as antagonists of chemoattractant receptor homologous molecule expressed on Th2 cells (CRTH2) for the treatment of allergic inflammatory diseases” (J Med Chem, 2014).
Activity calls are given as the source filed them. The calls are words filed in the database; no cut-off is given here.

Key:
Mus musculus [1] = experiment: Antiallergic activity in house dust mite-induced allergic airway disease BALB/c mouse model assessed as reduction in macrophage level in bronchoalveolar lavage fluid at 40 mg/kg, po after 72 hrs of HDM challenge; type: functional, organism-based; design: dose 40 mg/kg; conditions: Lung
How it was run: (§1)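 BALB/c mice given house dust mite intratracheally via a catheter passed through the vocal cords. Test article 40 mg/kg orally once daily; dexamethasone 1 mg/kg ip once daily as reference. Total and differential BAL cells (eosinophils, macrophages, lymphocytes, neutrophils) counted 72 h after HDM challenge. Mean ± SEM, Mann–Whitney U test.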

Cavia porcellus [2] = experiment: Antiallergic activity in ovalbumin-induced allergic lung inflammation Hartley guinea pig model assessed as eosinophil level in bronchoalveolar lavage fluid at 20 mg/kg, po administered 1 hr before and 6 hrs after ovalbumin challenge after 24 hrs; type: functional, organism-based; design: dose 20 mg/kg
How it was run: (§2)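 Female Hartley guinea pigs (375–425 g) sensitized ip on days 1 and 5 with 100 μg OVA plus 100 mg aluminum hydroxide in PBS, then challenged on day 15 with aerosolized 0.01% OVA for 60 min. Dosed orally 1 h before and 6 h after challenge; vehicle was Tween 80 in cherry syrup. On day 16, lungs lavaged with 2 × 10 mL PBS. Total cells counted by hemocytometer; differentials from stained cytospins. Unpaired t test.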

[3] = Half life in monkey at 2 mg/kg, iv; type: ADME, organism-based, Macaca mulatta; design: dose 2 mg/kg, route intravenous; conditions: rhesus monkey, in vivo
How it was run: (§3)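 Single intravenous dose of 2 mg/kg and single oral dose of 10 mg/kg, given separately, in rat, dog and monkey. Clearance and half-life taken from the iv arm; Cmax from the oral arm.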

Cavia porcellus [4] = experiment: Antiallergic activity in ovalbumin-induced allergic lung inflammation Hartley guinea pig model assessed as total cellularity in bronchoalveolar lavage fluid at 20 mg/kg, po administered 1 hr before and 6 hrs after ovalbumin challenge measured after 24 hrs; type: functional, organism-based; design: dose 20 mg/kg; how it was run: as §2
Cytochrome P450 2C19 = Cytochrome P450 2C19 (Homo sapiens, UniProt P33261); experiment: Inhibition of CYP2C19 (unknown origin); type: ADME
Cytochrome P450 2C19, sequence (P33261 whole entry): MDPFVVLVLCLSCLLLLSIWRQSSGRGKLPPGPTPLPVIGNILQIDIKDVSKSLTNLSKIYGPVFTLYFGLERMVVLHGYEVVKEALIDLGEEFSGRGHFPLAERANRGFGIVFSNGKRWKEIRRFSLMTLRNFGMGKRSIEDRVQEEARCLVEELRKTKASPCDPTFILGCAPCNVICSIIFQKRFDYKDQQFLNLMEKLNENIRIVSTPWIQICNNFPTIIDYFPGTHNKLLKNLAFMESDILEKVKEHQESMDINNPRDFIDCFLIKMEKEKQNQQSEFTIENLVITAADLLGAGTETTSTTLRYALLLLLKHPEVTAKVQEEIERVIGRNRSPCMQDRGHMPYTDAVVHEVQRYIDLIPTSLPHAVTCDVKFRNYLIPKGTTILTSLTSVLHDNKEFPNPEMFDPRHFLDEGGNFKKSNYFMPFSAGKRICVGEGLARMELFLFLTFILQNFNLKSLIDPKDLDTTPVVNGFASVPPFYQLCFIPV

Mus musculus [5] = experiment: Antiallergic inflammatory activity in oxazolone induced contact hypersensitivity mouse model assessed as reduction ear swelling at 3 mg/kg, po prior to oxazolone and 7 hrs post challenge measured after 24 hrs; type: functional
How it was run: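 Mice sensitized on the shaved abdomen with 2% oxazolone in ethanol one week before challenge. Dosed orally 1 h before the left ear was challenged with 10 μL of 2% oxazolone (ethanol on the right ear as control), then redosed 7 h after challenge. Ear thickness measured by micrometer; swelling taken as 24 h post-challenge minus pre-challenge thickness. Unpaired t test.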

Ovis aries [6] = experiment: Inhibition of carbachol-induced airway hyperresponsiveness in sheep at 3 mg/kg, iv bid; type: functional, organism-based; design: dose 3 mg/kg
Ovis aries [7] = experiment: Inhibition of allergen-induced mucociliary clearance in sheep assessed as tracheal mucus velocity at 3 mg/kg, iv measured at 4 hrs (reference value: 47%); type: functional; conditions: Trachea
How it was run: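 Five sheep received 3 mg/kg iv around allergen challenge. Tracheal mucus velocity measured at 4 h and 8 h and expressed as % of baseline.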

Ovis aries [8] = experiment: Inhibition of Ascaris-induced airway bronchoconstriction in sheep assessed as inhibition of early phase allergic airway bronchoconstriction at 1 mg/kg, iv qd for 7 days; type: functional, organism-based; design: dose 1 mg/kg
How it was run: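 Sheep given 1 mg/kg iv once daily for 7 days before Ascaris suum allergen challenge. Early and late responses read as airway resistance above baseline, compared with each animal's historical untreated values. After the AHR measurement, three bronchi per sheep were lavaged for cell counts.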

Ovis aries [9] = experiment: Inhibition of Ascaris-induced airway bronchoconstriction in sheep assessed as inhibition of late phase allergic airway bronchoconstriction at 3 mg/kg, iv bid; type: functional, organism-based; design: dose 3 mg/kg
Salmonella typhimurium = experiment: Genotoxicity in Salmonella typhimurium by AMES test; type: toxicity, organism-based; conditions: salmonella enterica subsp. enterica serovar typhimurium
[10] = Volume of distribution at steady state in rat at 2 mg/kg, iv; type: ADME, organism-based; design: dose 2 mg/kg, route intravenous; conditions: in vivo, read-out: Vdss
[11] = target: T1, Prostaglandin D2 receptor 2 (Homo sapiens, UniProt Q9Y5Y4); experiment: Antagonist activity at human recombinant CRTh2 expressed in CHO-K1 cells by cAMP TR FRET assay; type: functional, cell-based
T1 sequence (Q9Y5Y4 whole entry): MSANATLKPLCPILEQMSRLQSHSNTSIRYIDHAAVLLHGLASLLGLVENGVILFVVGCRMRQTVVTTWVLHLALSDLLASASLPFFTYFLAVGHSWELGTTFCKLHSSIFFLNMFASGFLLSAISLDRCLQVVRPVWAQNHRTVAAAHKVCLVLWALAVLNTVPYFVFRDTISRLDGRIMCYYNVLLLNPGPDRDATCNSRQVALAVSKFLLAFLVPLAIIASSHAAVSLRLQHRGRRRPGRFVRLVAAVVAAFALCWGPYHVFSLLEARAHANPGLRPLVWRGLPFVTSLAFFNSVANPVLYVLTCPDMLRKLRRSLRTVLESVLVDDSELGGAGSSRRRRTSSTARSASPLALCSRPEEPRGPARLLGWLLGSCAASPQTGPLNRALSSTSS

[12] = Volume of distribution at steady state in monkey at 2 mg/kg, iv; type: ADME, organism-based, Macaca mulatta; design: dose 2 mg/kg, route intravenous; conditions: rhesus monkey, in vivo, read-out: Vdss
[13] = target: T2, Prostaglandin D2 receptor (Homo sapiens, UniProt Q13258); experiment: Binding affinity to DP1 receptor (unknown origin) by FRET assay
T2 sequence (Q13258 whole entry): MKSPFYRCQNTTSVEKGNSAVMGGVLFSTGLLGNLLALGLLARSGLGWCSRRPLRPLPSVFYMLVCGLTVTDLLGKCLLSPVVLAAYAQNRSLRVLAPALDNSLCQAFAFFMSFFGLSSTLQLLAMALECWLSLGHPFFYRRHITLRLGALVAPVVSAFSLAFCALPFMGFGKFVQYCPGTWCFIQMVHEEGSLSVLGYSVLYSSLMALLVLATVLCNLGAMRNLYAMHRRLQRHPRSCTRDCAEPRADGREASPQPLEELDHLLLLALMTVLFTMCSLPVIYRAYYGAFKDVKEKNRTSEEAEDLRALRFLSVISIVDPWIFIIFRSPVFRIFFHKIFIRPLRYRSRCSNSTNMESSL

Cytochrome P450 3A4 = Cytochrome P450 3A4 (Homo sapiens, UniProt P08684); experiment: Inhibition of CYP3A4 (unknown origin); type: ADME
Cytochrome P450 3A4, sequence (P08684 whole entry): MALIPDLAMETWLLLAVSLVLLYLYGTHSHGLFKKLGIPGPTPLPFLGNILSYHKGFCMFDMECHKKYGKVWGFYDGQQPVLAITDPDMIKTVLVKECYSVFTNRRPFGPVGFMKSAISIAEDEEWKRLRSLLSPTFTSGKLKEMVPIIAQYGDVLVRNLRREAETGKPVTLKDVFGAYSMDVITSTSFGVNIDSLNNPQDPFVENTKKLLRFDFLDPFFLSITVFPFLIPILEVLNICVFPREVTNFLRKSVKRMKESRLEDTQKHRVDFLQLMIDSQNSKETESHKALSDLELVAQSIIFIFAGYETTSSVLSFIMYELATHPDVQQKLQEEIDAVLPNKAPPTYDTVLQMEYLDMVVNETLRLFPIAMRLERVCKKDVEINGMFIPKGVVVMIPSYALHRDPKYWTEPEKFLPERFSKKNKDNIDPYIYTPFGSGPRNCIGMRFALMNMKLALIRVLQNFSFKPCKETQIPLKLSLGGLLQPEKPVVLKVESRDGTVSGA

[14] = Cmax in dog at 10 mg/kg, po; type: ADME, organism-based, Canis lupus familiaris; design: dose 10 mg/kg, route oral; conditions: in vivo; how it was run: as §3
[15] = Clearance in monkey at 2 mg/kg, iv; type: ADME, organism-based, Macaca mulatta; design: dose 2 mg/kg, route intravenous; conditions: rhesus monkey, in vivo; how it was run: as §3
Mus musculus [16] = experiment: Antiallergic activity in house dust mite-induced allergic airway disease BALB/c mouse model assessed as reduction in neutrophil level in bronchoalveolar lavage fluid at 40 mg/kg, po after 72 hrs of HDM challenge; type: functional, organism-based; design: dose 40 mg/kg; conditions: Lung; how it was run: as §1
Ovis aries [17] = experiment: Inhibition of Ascaris-induced airway bronchoconstriction in sheep assessed as inhibition of early phase allergic airway bronchoconstriction at 3 mg/kg, iv bid; type: functional, organism-based; design: dose 3 mg/kg

half-life [3]: 4.1 h
IC50 (Cytochrome P450 2C19): > 100 µM
Vd [10]: 1.2 L/kg
IC50 [11]: 0.006 µM
Vd [12]: 0.95 L/kg
IC50 [13]: 16 µM
IC50 (Cytochrome P450 3A4): > 100 µM
Cmax [14]: 2010 ng/mL
clearance [15]: 6.1 mL/min/kg
Structure (SMILES): Cc1c(-c2cn(C(C)C)c(=O)c3ccccc23)c2cc(F)ccc2n1CC(=O)O
inhibition (Mus musculus [1]): inactive
inhibition (Cavia porcellus [2]): Active
inhibition (Cavia porcellus [4]): Active
inhibition in vivo at 3 mg/kg (Mus musculus [5]): 50.5%
inhibition (Ovis aries [6]): Active
inhibition in vivo at 3 mg/kg (Ovis aries [7]): 70%
inhibition (Ovis aries [8]): Active
inhibition (Ovis aries [9]): Active
Activity (Salmonella typhimurium): Non-toxic
inhibition (Mus musculus [16]): Active
inhibition (Ovis aries [17]): inactive
